Screening results from PubChem BioAssay.
Autophagy HCS: modulators of autophagy | MEF GFP-LC3 puncta imaging; test concentration mostly 10 µM | calls only at 10 µM (by protocol) | AID 463193 | 190,000 compounds, 0.98% hits;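 active = percentage of spot-positive cells more than 3 SD above its plate mean, without a fluorescence outlier flag or 80% toxicity; inconclusive = no clear call, values can overlap the other calls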;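 note: spot-positive cell cutoff set from DMSO-treated cells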
b-catenin transl: beta-catenin nuclear translocation modulation; HeLa beta-catenin nuclear translocation, immunofluorescence imaging; nuclear translocation activity, % at 5 µM; 190,000 compounds, 0.3% hits; AID 1665;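 active = nuclear translocation activity above 50% at 5 µM, with a well cell count of 50 or more; inconclusive = wells under 50 cells across six images, flagged as toxic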;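 note: per-cell ratio of nuclear to cytoplasmic median beta-catenin stain intensity; plate controls were DMSO negative control for no effect and GSK-3 inhibitor IX positive control for full effect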
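Test system: human HeLa cell line; Doses: 5 µM primary, 0.02–20 µM confirmation; Incubation: 24 h compound exposure, 37°C; Detection: beta-catenin immunofluorescence imaging with DAPI; Read-out: beta-catenin nuclear/cytoplasmic ratio, % activation.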
MT stabilizer: stabilizes microtubules in HeLa cells. HeLa tubulin immunostaining HCS, 24 h; share of cells brighter than vehicle mean+2SD. % tubulin-high responders, % at 10 µM. 200,000 compounds, 0.83% hits. AID 2205;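 active = plate Z-score above 3 for both tubulin-high and condensed-nucleus cell shares, with cell loss under 80%, at 10 µM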;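 note: anti alpha tubulin signal scored within the nucleus-defined area of each cell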
L major viab: Leishmania major promastigote growth inhibition | Leishmania major promastigotes, resazurin fluorescence viability | inhibition, % at 10 µM | 200,000 compounds, 9% hits; in the data active = inhibition above about 50%;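 note: promastigotes grown with compound for 44 hours at 28 °C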
Dynein transport: blocks dynein driven cargo transport along microtubules | z-score, hits read low | 220,000 compounds, 0.47% hits | 3617.4 mouse cells, GR-EGFP nuclear translocation imaging; test concentration mostly 20 µM; stimulated with dexamethasone, 1 µM; hits give low values | AID 1381;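 active = plate z-score of nuclear minus cytoplasmic receptor signal below a set negative limit, without overly bright fluorescence or cell loss, cut at about -3.5 in these data, passing the limit was not always enough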;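 note: z-score of nuclear minus cytoplasmic ring GR-EGFP intensity difference per well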
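Buffer or medium: tet-free, stripped-serum medium; Also added: dexamethasone, 1.0 µM final; Technique: high-content fluorescence imaging after fixation; Times: 48 h induction, 1 h compound, 30 min dex at 37 °C; Read-out: per-cell GR-EGFP intensity, nucleus versus surrounding cytoplasmic ring, well-averaged.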
CHOP inhibitor: blocks CHOP induction under ER stress | inhibition, % at 10 µM | AID 2732 | CHO-K1 CHOP-promoter luciferase, tunicamycin-induced, 15-18 h | 220,000 compounds, 3.8% hits;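 active = compounds that reduced the stress-induced luciferase reporter signal by more than about 70% of percent inhibition, limit read from the data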;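 note: 0% = tunicamycin plus vehicle and 100% = wells without tunicamycin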
CHOP confirm: confirmation of CHOP induction inhibitors; shares compounds with CHOP inhibitor; CHO-CHOP promoter luciferase reporter, tunicamycin-induced, luminescence; inhibition, % at 10 µM; 2,100 compounds, 45% hits; AID 504437;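 active = mean of three repeat readings of reporter signal inhibition above a set limit, cut at about 70% in these data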;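 note: 0% = tunicamycin plus vehicle and 100% = wells lacking tunicamycin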
* = called active by the depositor. Rows were chosen to be rich in hits. Some 12% of all compounds tested hit in one or more screens of this group.

What do the screens show for `Cc1cccc(N(Cc2cc3ccccc3[nH]c2=O)C(=O)c2cccs2)c1`?
b-catenin transl: -1; Dynein transport: -0.54; CHOP inhibitor: 17

How did Cc1ccc(-c2csc3nc4c5ccccc5c(NCCCN(C)C)nn4c(=O)c23)cc1 do in these assays?
Autophagy HCS: active; b-catenin transl: 6; MT stabilizer: 77*; L major viab: 101*; Dynein transport: -6; CHOP inhibitor: 102*; CHOP confirm: -305

Results for Cn1nc([N+](=O)[O-])c(C(C#N)c2ccccn2)c(Cl)c1=O (stereo unspecified) ?
Autophagy HCS: inactive; b-catenin transl: -3; MT stabilizer: 7; L major viab: 100*; Dynein transport: -5.9*; CHOP inhibitor: 103*; CHOP confirm: 49

Results for COc1cccc(Nc2ncnc3c2cnn3-c2cccc(C)c2)c1 ?
Autophagy HCS: inactive; b-catenin transl: -2; MT stabilizer: 2; L major viab: 8; Dynein transport: 1.2; CHOP inhibitor: 105*; CHOP confirm: 130*

How did CCOC(=O)N1CCN(CCC(=O)Nc2ccc(Br)cc2)CC1 do in these assays?
Autophagy HCS: inactive; b-catenin transl: -4; MT stabilizer: 2; L major viab: 4; Dynein transport: 2; CHOP inhibitor: 16

Results for O=C(CCCN1C(=O)c2cccc3cccc(c23)C1=O)N1CCN(c2ccccc2)CC1 ?
Autophagy HCS: inactive; b-catenin transl: -2; MT stabilizer: 4; L major viab: 43; Dynein transport: 0.092; CHOP inhibitor: 18

Results for Cc1c(-c2cccc(Cl)c2)nc2ccccc2c1C(=O)OC/C(O)=C(\C#N)c1nc2ccccc2[nH]1 ?
Autophagy HCS: inactive; b-catenin transl: -2; MT stabilizer: 6; L major viab: 2; Dynein transport: -0.91; CHOP inhibitor: 105*; CHOP confirm: 47

How did CCn1cc(Cl)c(C(=O)N2N=C(c3ccc4ccccc4c3)CC2c2ccccc2O)n1 (stereo unspecified) do in these assays?
Autophagy HCS: inactive; MT stabilizer: 8; L major viab: 73*; Dynein transport: -0.43; CHOP inhibitor: 97*; CHOP confirm: 61

What do the screens show for `COc1ccc(C(=O)CSc2nc3ccccc3n2CC(=O)c2ccccc2)cc1`?
Autophagy HCS: inactive; b-catenin transl: -2; MT stabilizer: 2; L major viab: 22; Dynein transport: 0.48; CHOP inhibitor: 15

Results for COc1ccc(/C=C2\C(=O)OCc3cc(OC)c(OC)cc32)cc1OC ?
Autophagy HCS: inactive; b-catenin transl: 12; MT stabilizer: 5; L major viab: 4; Dynein transport: -0.46; CHOP inhibitor: -1

Results for CCOc1cccc(CN2CCN(c3cccc(C(F)(F)F)c3)CC2)c1O ?
Autophagy HCS: inactive; MT stabilizer: 4; L major viab: 37; Dynein transport: 0.13; CHOP inhibitor: 100*; CHOP confirm: 79*

How did COc1ccc(/C=N/NC(=O)c2nc(Cl)c(Cl)c(N)c2Cl)cc1COc1ccc(F)cc1F do in these assays?
Autophagy HCS: inactive; b-catenin transl: 5; MT stabilizer: 15; L major viab: 0; Dynein transport: -0.59; CHOP inhibitor: 100*; CHOP confirm: 36

Results for CC1CCC(C(C)C)C(OCC(O)CN2CCN(Cc3ccccc3)CC2)C1 (stereo unspecified) ?
Autophagy HCS: inactive; b-catenin transl: 1; MT stabilizer: 2; L major viab: 93*; Dynein transport: 0.36; CHOP inhibitor: 99*; CHOP confirm: 104*

Results for CCOc1cc(C2C(C(=O)c3ccccc3)=C(C(=O)OC)Nc3nnnn32)ccc1O (stereo unspecified) ?
Autophagy HCS: inactive; b-catenin transl: -2; MT stabilizer: 2; L major viab: -6; Dynein transport: -0.52; CHOP inhibitor: -38

How did O=C(Nc1ccc2oc(=O)ccc2c1)c1ccc(-c2cccc(Cl)c2)o1 do in these assays?
b-catenin transl: 0; Dynein transport: 0.89; CHOP inhibitor: 100*; CHOP confirm: 16

Results for Cc1cc(NC(=O)c2sc(Nc3ccc(F)c(Cl)c3)nc2N)no1 ?
Autophagy HCS: inactive; b-catenin transl: -3; MT stabilizer: 7; L major viab: -2; Dynein transport: -0.28; CHOP inhibitor: 100*; CHOP confirm: -32

What do the screens show for `CCn1c(CNc2ccc(F)cc2)nnc1SCC(=O)Nc1ccc(OC)cc1`?
Autophagy HCS: inactive; b-catenin transl: -4; MT stabilizer: 3; L major viab: 3; Dynein transport: -0.29; CHOP inhibitor: 23

How did C=CCN(Cc1nc(-c2cc(OC)ccc2OC)oc1C)C1CCS(=O)(=O)C1 (stereo unspecified) do in these assays?
Autophagy HCS: inactive; b-catenin transl: 0; MT stabilizer: 2; L major viab: 26; Dynein transport: -0.62; CHOP inhibitor: 12

Results for CN(C)c1ccc(C2CNC(c3ccc(Cl)c([N+](=O)[O-])c3)c3[nH]c4ccccc4c32)cc1 (stereo unspecified) ?
b-catenin transl: 2; Dynein transport: 0.21; CHOP inhibitor: 57

Results for Brc1cccc(OCCn2ccnc2)c1 ?
Autophagy HCS: inactive; MT stabilizer: 1; L major viab: 15; Dynein transport: 0.29; CHOP inhibitor: 6

How did Cc1ccc(Sc2ccc(NC(=O)c3ccc(S(C)(=O)=O)cc3Cl)cc2)cc1 do in these assays?
Autophagy HCS: inactive; MT stabilizer: 2; L major viab: -5; Dynein transport: 0.58; CHOP inhibitor: 98*; CHOP confirm: 65

Results for Cn1nc(C(=O)Nc2nc(-c3ccc(F)cc3)cs2)ccc1=O ?
b-catenin transl: 2; Dynein transport: 1.3; CHOP inhibitor: 14

What do the screens show for `Cc1cc(C2=NNC(=NC3CC3)SC2)c(C)n1-c1ccccc1`?
Autophagy HCS: inactive; b-catenin transl: 1; MT stabilizer: 5; L major viab: 18; Dynein transport: 0.68; CHOP inhibitor: 106*; CHOP confirm: 121*

How did NC(=O)C1CCN(C(=O)COc2ccc(Nc3ccccc3)cc2)CC1 do in these assays?
b-catenin transl: -1; Dynein transport: 0.91; CHOP inhibitor: -5

How did O=C(CC(=O)c1ccccc1O)c1ccc(F)cc1 do in these assays?
Autophagy HCS: inactive; MT stabilizer: 3; L major viab: 97*; Dynein transport: -0.19; CHOP inhibitor: 101*; CHOP confirm: 62
